This is a sample that favours compounds with a hit; in the whole collection about 11% have one here.
M1 antag = antagonists of rat M1 muscarinic receptor | Muscarinic acetylcholine receptor M1 (Rattus norvegicus), P08482 | CHO-M1 cells, Fluo-4 calcium, ACh EC80 antagonist mode; stronger effect = lower value | B-score at 10 µM | 64,000 compounds, 3.4% hits;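 active = calcium fluorescence response, raw or row-and-column corrected B-score, differing from the plate sample mean either way at a set confidence level, mostly lower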
M1 ag = M1 muscarinic receptor agonists, primary screen, CHO-M1 cells, Fluo-4 calcium, agonist mode. AID 626, 2007. Fluo-4 calcium fluorescence; stronger effect = higher value. 64,000 compounds, 3% hits. B-score at 10 µM;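 active = fluorescence rise, raw or as B-score row- and column-corrected plate score, outside the 99.7% band of its plate's samples, either direction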
S1P1 ag pot = S1P1 agonists and agonism potentiators, primary screen, cell-based, primary and confirmation screens, CRE-bla reporter | 56,000 compounds, 0.57% hits | S1P1 CRE-bla cells, forskolin, beta-lactamase FRET, potentiator mode; S1P1 agonist co-added at EC20, 2 nM; 100% = saturating reference agonist, 0% = basal | Sphingosine 1-phosphate receptor 1 (Homo sapiens), P21453 | activation, % at 9.5 µM;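 active = activation above a cutoff set at the mean activation of all tested compounds plus 3 SD, cut at about 54% in these data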;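 note: forskolin at 4 µM as EC80 and the EC20 agonist is SEW2871; 100% = SEW2871 at its EC100 plus forskolin at EC80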
D1 allo mod = D1 CRE-luciferase signal change, two-sided – cell-based, HEK293 D1, dopamine EC30, D1 allosteric modulator project, primary screen | AID 641, 2007 | 58,000 compounds, 5.9% hits | D(1A) dopamine receptor (Homo sapiens), P21728 | B-score at 10 µM | dopamine EC30 potentiation; actives deviate in either direction;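 active = luminescence count or its row- and column-corrected plate score outside the 99.7% band of the plate's sample wells, on either side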
Target sequence (P21728 whole entry, looked up): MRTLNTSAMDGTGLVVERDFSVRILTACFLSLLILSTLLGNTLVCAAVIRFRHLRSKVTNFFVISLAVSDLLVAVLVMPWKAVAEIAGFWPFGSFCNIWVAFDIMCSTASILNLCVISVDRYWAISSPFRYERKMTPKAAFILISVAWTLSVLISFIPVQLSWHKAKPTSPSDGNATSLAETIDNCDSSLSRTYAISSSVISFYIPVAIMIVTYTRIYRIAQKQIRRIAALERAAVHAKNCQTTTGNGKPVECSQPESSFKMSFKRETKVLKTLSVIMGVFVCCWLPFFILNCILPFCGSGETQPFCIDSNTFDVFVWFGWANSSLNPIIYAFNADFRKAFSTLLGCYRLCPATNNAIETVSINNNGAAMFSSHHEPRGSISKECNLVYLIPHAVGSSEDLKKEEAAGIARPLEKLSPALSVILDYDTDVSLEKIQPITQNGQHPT
S1P3 ag = human S1P3 receptor agonists, primary screen, cell-based, primary and confirmation, NFAT-BLA reporter; Sphingosine 1-phosphate receptor 3 (Homo sapiens), Q99500; S1P3 NFAT-BLA reporter cells, agonism, FRET ratio; relative to 1 µM S1P, basal subtracted; activation, % at 4.5 µM; 60,000 compounds, 0.1% hits;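 active = activation above the screen-wide mean plus 3 SD, cut at about 4.5% in these data, passing the limit was not always enough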
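Measure – % activation relative to 1 µM S1P (100%), per plate · System – stable CHO line with human S1P3, Gα16, NFAT-BLA reporter · Timing – cells plated overnight, compound 4 h 37 °C, substrate 2 h RT · Technique – fluorescent BLA substrate, ex 405 nm, em 460/535 nm ratio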
D1 mod confirm = D1 receptor positive allosteric modulators, retest, confirmation, cell-based, HEK293 D1, CRE-luciferase, duplicate. luminescence at 10 µM. dopamine EC30 potentiation; stronger effect = higher value. shares compounds with D1 allo mod. 2,200 compounds, 88% hits;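 active = luminescence in either of two replicates above the same-plate mean plus 3 SD of the low-dose dopamine control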
D1 ag no DA = D1 receptor agonism without dopamine, confirmation, mechanism study for D1 allosteric modulator project, cell-based, HEK293 D1, CRE-luciferase, secondary assay 1. shares compounds with D1 allo mod. luminescence, no dopamine; stronger effect = higher value. luminescence at 10 µM. 1,900 compounds, 0.8% hits; in the data active = luminescence above about 3900
Isoprot counter = isoproterenol response counter-screen activity for D1 modulators. shares compounds with D1 allo mod. HEK293 D1 CRE-luciferase, isoproterenol EC30 counter-screen. calls only at 10 µM. 2,200 compounds, 63% hits. AID 647;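 active = luminescence in either replicate above plate mean of wells with a partly effective reference agonist dose plus 3 SD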;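 note: isoproterenol raises cAMP through native beta-adrenoceptor Gs so signal bypasses D1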
Starred values were filed as active, the others as inactive.

Results for OC(CN1CCOCC1)CN1CCOCC1 ?
M1 antag: -0.229; M1 ag: -0.533; S1P1 ag pot: 2.8; D1 allo mod: 2.63*; S1P3 ag: -1.3; D1 mod confirm: 6000; D1 ag no DA: 1732; Isoprot counter: inactive

How did Cn1c(=O)c2c(-c3ccncc3)c3c(nc2n(C)c1=O)-c1ccccc1C3=O do in these assays?
M1 antag: 0.022; M1 ag: 0.36; S1P1 ag pot: -10.4; D1 allo mod: -0.0682; S1P3 ag: -0.7

What do the screens show for `CCOC(=O)C(NC(C)=O)(Nc1ccc(F)cc1)C(F)(F)F` (stereo not given)?
M1 antag: 0.869; M1 ag: 0.266; S1P1 ag pot: 20.5; D1 allo mod: 0.179; S1P3 ag: 0.8

How did O=C1c2ccccc2S(=O)(=O)N1CCOc1ccc(F)cc1 do in these assays?
M1 antag: 0.122; M1 ag: -0.196; S1P1 ag pot: -3.6; D1 allo mod: -0.177; S1P3 ag: 0.6

How did CNC[C@H](O)c1cccc(O)c1 do in these assays?
M1 antag: -0.502; M1 ag: 0.443; S1P1 ag pot: 13.7; D1 allo mod: 17.4*; S1P3 ag: -4.4; D1 mod confirm: 11024*; D1 ag no DA: 5672*; Isoprot counter: active

What do the screens show for `CCOc1ccccc1C1NC(=O)NC(C)=C1C(=O)OC1CCCC1C` (stereo not given)?
M1 antag: -0.555; M1 ag: -0.0627; S1P1 ag pot: -21.5; D1 allo mod: -0.659; S1P3 ag: 0.3

How did CCOC(=O)C1CC=C(Cl)CC1C(=O)Nc1nccs1 (stereo not given) do in these assays?
M1 antag: -0.00611; M1 ag: -0.193; S1P1 ag pot: 5.6; D1 allo mod: 0.642; S1P3 ag: 6.6

What do the screens show for `O=C(Nc1ccc(Cl)cc1C(=O)NCc1cccnc1)c1ccco1`?
M1 antag: 0.0738; M1 ag: 1.27; S1P1 ag pot: -11.5; D1 allo mod: 10.3*; S1P3 ag: -0.1; D1 mod confirm: 16768*; D1 ag no DA: 1484; Isoprot counter: active

What do the screens show for `C=CCN=C(NC#N)SCc1ccccc1Cl`?
M1 antag: -0.359; M1 ag: -0.544; S1P1 ag pot: 5.0; D1 allo mod: 7.42*; S1P3 ag: -1.0; D1 mod confirm: 8148*; Isoprot counter: inactive

How did NC(=O)C1(N2CCCCC2)CCN(C(=O)CSc2nc3ccccc3s2)CC1 do in these assays?
M1 antag: 0.0864; M1 ag: -1.2; S1P1 ag pot: -6.8; D1 allo mod: 0.695; S1P3 ag: -0.2

Results for COCCNC(=O)CSc1nc(-c2ccc(OC)c(OC)c2)cc(C(F)(F)F)n1 ?
M1 antag: 0.197; M1 ag: -0.882; S1P1 ag pot: -31.6; D1 allo mod: 9.35*; S1P3 ag: -0.2; D1 mod confirm: 12172*; D1 ag no DA: 1680; Isoprot counter: active

What do the screens show for `c1csc(Cc2nn3c(-c4n[nH]c5c4CCC5)nnc3s2)c1`?
M1 antag: -0.52; M1 ag: 0.47; S1P1 ag pot: -41.7; D1 allo mod: 3.37*; S1P3 ag: -1.1; D1 mod confirm: 8576*; D1 ag no DA: 1600; Isoprot counter: active

How did N#Cc1cc2c(=O)n3ccccc3nc2n(Cc2cccnc2)c1=N do in these assays?
M1 antag: -0.0408; M1 ag: 0.315; D1 allo mod: 0.802

What do the screens show for `CCCCN(C)CCCNC(=O)CS(=O)Cc1nc(-c2ccc(OC)c(OC)c2)oc1C` (stereo not given)?
M1 antag: -0.145; M1 ag: 0.866; S1P1 ag pot: 1.9; D1 allo mod: 0.323; S1P3 ag: -0.5

Results for CC(=O)C1C(c2ccccc2OC(F)F)NC(=O)NC1(O)C(F)(F)F (stereo not given) ?
M1 antag: -0.222; M1 ag: -0.114; S1P1 ag pot: -23.7; S1P3 ag: -0.2

How did Cc1cc(F)c(F)c(C(=O)N2CCN(C)CC2)c1Cl do in these assays?
M1 antag: -0.022; M1 ag: -0.285; S1P1 ag pot: 0.9; D1 allo mod: -0.483; S1P3 ag: -1.3

Screening data deposited in PubChem by several laboratories.
